Assay results reported in ChEMBL document CHEMBL5058577, “EUbOPEN Chemogenomics Library 2 (Multiplex)” (2022).

Test system: HEK-293T
Experiment: Multiplex assay against HEK293T
Format: toxicity, cell-based
Details: human
Procedure, shortened: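 Hoechst33342, BioTracker Green Microtubule Cytoskeleton Dye, MitoTracker Red and Annexin V Alexa Fluor 680 were added to live cells at seeding, and imaging on a CQ1 microscope at 37°C and 5% CO2 followed compound addition. Gating by CellPathfinder machine learning separated cells into Hoechst high-intensity objects or normal cells, then normal cells into healthy, pyknosed or fragmented nuclei, then pyknosed cells into mitotic or apoptotic. Per cents of healthy-nucleus cells are reported for the tubulin, mitochondrial-mass and membrane-permeability phenotypes.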

[1] = 12 h, 1 µM, compound concentration 1 uM, replicate 1
[2] = 12 h, 1 µM, compound concentration 1 uM, replicate 2
[3] = 12 h, 10 µM, compound concentration 10 uM, replicate 1
[4] = 12 h, 10 µM, compound concentration 10 uM, replicate 2
[5] = 24 h, 1 µM, compound concentration 1 uM, replicate 1
[6] = 24 h, 1 µM, compound concentration 1 uM, replicate 2
[7] = 24 h, 10 µM, compound concentration 10 uM, replicate 1
[8] = 24 h, 10 µM, compound concentration 10 uM, replicate 2
[9] = 48 h, 1 µM, compound concentration 1 uM, replicate 1
[10] = 48 h, 1 µM, compound concentration 1 uM, replicate 2
[11] = 48 h, 10 µM, compound concentration 10 uM, replicate 1
[12] = 48 h, 10 µM, compound concentration 10 uM, replicate 2

## Cc1ccc(C(C)(O)c2nc3ccccc3s2)c(C)c1 (configuration not stated)
[1]
  Population Apoptotic (%): 30%
  Population Fragmented Nuclei (%): 19%
  Population Healthy Nuclei (%): 72%
  Population Hoechst High Intensity Objects (%): 4%
  Population Membrane Permeable-Phenotype (%): 1%
  Population Mitochondria Different-Phenotype (%): 36%
  Population Mitotic Cells (%): 70%
  Population Normal (%): 95%
  Population Pyknosed Nuclei (%): 8%
  Population Tubulin-Different-Phenotype (%): 30%
  Total Cell Count: 483
[2]
  Population Apoptotic (%): 41%
  Population Fragmented Nuclei (%): 4%
  Population Healthy Nuclei (%): 79%
  Population Hoechst High Intensity Objects (%): 5%
  Population Membrane Permeable-Phenotype (%): 0%
  Population Mitochondria Different-Phenotype (%): 63%
  Population Mitotic Cells (%): 58%
  Population Normal (%): 94%
  Population Pyknosed Nuclei (%): 16%
  Population Tubulin-Different-Phenotype (%): 25%
  Total Cell Count: 308
[3]
  Population Apoptotic (%): 56%
  Population Fragmented Nuclei (%): 5%
  Population Healthy Nuclei (%): 82%
  Population Hoechst High Intensity Objects (%): 8%
  Population Membrane Permeable-Phenotype (%): 0%
  Population Mitochondria Different-Phenotype (%): 62%
  Population Mitotic Cells (%): 43%
  Population Normal (%): 91%
  Population Pyknosed Nuclei (%): 12%
  Population Tubulin-Different-Phenotype (%): 44%
  Total Cell Count: 412
[4]
  Population Apoptotic (%): 36%
  Population Fragmented Nuclei (%): 7%
  Population Healthy Nuclei (%): 78%
  Population Hoechst High Intensity Objects (%): 7%
  Population Mitochondria Different-Phenotype (%): 72%
  Population Mitotic Cells (%): 63%
  Population Normal (%): 92%
  Population Pyknosed Nuclei (%): 13%
  Population Tubulin-Different-Phenotype (%): 25%
  Total Cell Count: 318
[5]
  Population Apoptotic (%): 26%
  Population Fragmented Nuclei (%): 18%
  Population Healthy Nuclei (%): 73%
  Population Hoechst High Intensity Objects (%): 3%
  Population Membrane Permeable-Phenotype (%): 1%
  Population Mitochondria Different-Phenotype (%): 15%
  Population Mitotic Cells (%): 73%
  Population Normal (%): 96%
  Population Pyknosed Nuclei (%): 8%
  Population Tubulin-Different-Phenotype (%): 11%
  Total Cell Count: 645
[6]
  Population Apoptotic (%): 32%
  Population Fragmented Nuclei (%): 6%
  Population Healthy Nuclei (%): 85%
  Population Membrane Permeable-Phenotype (%): 0%
  Population Mitochondria Different-Phenotype (%): 36%
  Population Mitotic Cells (%): 67%
  Population Pyknosed Nuclei (%): 7%
  Population Tubulin-Different-Phenotype (%): 16%
  Total Cell Count: 447
[7]
  Population Apoptotic (%): 28%
  Population Fragmented Nuclei (%): 6%
  Population Healthy Nuclei (%): 82%
  Population Hoechst High Intensity Objects (%): 8%
  Population Membrane Permeable-Phenotype (%): 0%
  Population Mitochondria Different-Phenotype (%): 42%
  Population Mitotic Cells (%): 71%
  Population Normal (%): 91%
  Population Pyknosed Nuclei (%): 11%
  Population Tubulin-Different-Phenotype (%): 34%
  Total Cell Count: 487
[8]
  Population Apoptotic (%): 36%
  Population Fragmented Nuclei (%): 10%
  Population Healthy Nuclei (%): 78%
  Population Hoechst High Intensity Objects (%): 6%
  Population Mitochondria Different-Phenotype (%): 63%
  Population Mitotic Cells (%): 63%
  Population Normal (%): 93%
  Population Pyknosed Nuclei (%): 10%
  Population Tubulin-Different-Phenotype (%): 23%
  Total Cell Count: 379
[9]
  Population Apoptotic (%): 17%
  Population Fragmented Nuclei (%): 20%
  Population Healthy Nuclei (%): 73%
  Population Hoechst High Intensity Objects (%): 2%
  Population Membrane Permeable-Phenotype (%): 1%
  Population Mitochondria Different-Phenotype (%): 15%
  Population Mitotic Cells (%): 82%
  Population Normal (%): 97%
  Population Pyknosed Nuclei (%): 5%
  Population Tubulin-Different-Phenotype (%): 12%
  Total Cell Count: 964
[10]
  Population Apoptotic (%): 34%
  Population Fragmented Nuclei (%): 13%
  Population Healthy Nuclei (%): 78%
  Population Hoechst High Intensity Objects (%): 3%
  Population Mitochondria Different-Phenotype (%): 22%
  Population Mitotic Cells (%): 65%
  Population Normal (%): 96%
  Population Pyknosed Nuclei (%): 8%
  Population Tubulin-Different-Phenotype (%): 11%
  Total Cell Count: 621
[11]
  Population Apoptotic (%): 33%
  Population Fragmented Nuclei (%): 14%
  Population Healthy Nuclei (%): 76%
  Population Hoechst High Intensity Objects (%): 2%
  Population Membrane Permeable-Phenotype (%): 0%
  Population Mitochondria Different-Phenotype (%): 28%
  Population Mitotic Cells (%): 66%
  Population Normal (%): 97%
  Population Pyknosed Nuclei (%): 9%
  Population Tubulin-Different-Phenotype (%): 18%
  Total Cell Count: 713
[12]
  Population Apoptotic (%): 50%
  Population Fragmented Nuclei (%): 13%
  Population Healthy Nuclei (%): 80%
  Population Hoechst High Intensity Objects (%): 3%
  Population Membrane Permeable-Phenotype (%): 1%
  Population Mitochondria Different-Phenotype (%): 33%
  Population Mitotic Cells (%): 50%
  Population Normal (%): 96%
  Population Pyknosed Nuclei (%): 5%
  Population Tubulin-Different-Phenotype (%): 13%
  Total Cell Count: 508
